Tests used:
[1] = Stability in pH 7.4 isotonic tris buffer assessed as parent compound remaining after 6 hrs by HPLC analysis; assay type: physicochemical; conditions: read-out: Stability
Method in brief: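 Chemical hydrolysis was run at 37 °C in isotonic Tris-HCl buffer at pH 7.4. The percentage of intact parent was measured after 6 h.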

[2] = Half-life in human in presence of COMT inhibitor entacapone; assay type: ADME, organism-based; conditions: in vivo
[3] = Half life in 10% rat liver homogenate by HPLC method; assay type: ADME, tissue-based
Method in brief: (§1)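 Conversion of the compound was followed at 37 °C in 10% rat liver homogenate. The intact parent was tracked over time up to 6 h, and half-life or the percentage remaining at 6 h was taken from this.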

[4] = molecular target: T1, Large neutral amino acids transporter small subunit 1 (Homo sapiens, UniProt Q01650); assay: Inhibition of LAT1-mediated [14C]-L-leucine uptake in human MCF7 cells after 5 mins by liquid scintillation counting method; assay type: cell-based
T1 sequence (Q01650 whole entry): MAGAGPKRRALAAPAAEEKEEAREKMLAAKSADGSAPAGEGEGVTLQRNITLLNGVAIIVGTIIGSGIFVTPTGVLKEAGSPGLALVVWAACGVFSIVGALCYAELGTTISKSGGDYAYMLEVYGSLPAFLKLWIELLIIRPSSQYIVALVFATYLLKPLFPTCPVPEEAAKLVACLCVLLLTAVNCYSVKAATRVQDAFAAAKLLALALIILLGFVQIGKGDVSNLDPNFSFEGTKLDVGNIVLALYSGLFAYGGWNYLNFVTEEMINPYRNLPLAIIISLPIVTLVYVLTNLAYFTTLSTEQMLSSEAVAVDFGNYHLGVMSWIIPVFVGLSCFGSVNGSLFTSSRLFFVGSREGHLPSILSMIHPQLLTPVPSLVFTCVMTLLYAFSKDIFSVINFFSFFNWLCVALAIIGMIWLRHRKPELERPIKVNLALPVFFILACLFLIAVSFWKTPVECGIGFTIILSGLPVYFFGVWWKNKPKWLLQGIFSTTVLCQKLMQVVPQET

[5] = molecular target: T1, Large neutral amino acids transporter small subunit 1; assay: Drug uptake in human MCF7 cells assessed as LAT1-mediated drug transportation rate at 3.125 to 100 uM after 10 mins by LC-MS analysis; assay type: ADME, cell-based; conditions: mcf7, 10 min
[6] = Half-life in human in presence of AADC inhibitor carbidopa; assay type: ADME, organism-based; conditions: in vivo
[7] = Stability in 10% rat liver homogenates assessed as parent compound remaining after 6 hrs by HPLC analysis; assay type: ADME, tissue-based; conditions: for remaining at 6 h: 10% rat liver homogenate, read-out: Stability; method in brief: as §1
[8] = Stability in 75% rat plasma assessed as parent compound remaining after 6 hrs by HPLC analysis; assay type: ADME, cell-free; conditions: read-out: Stability
Method in brief: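 Incubated at 37 °C in 75% rat plasma, alongside isotonic Tris-HCl buffer (pH 7.4) and 10% rat liver homogenate. The read-out was the percentage of intact parent compound after 6 h, taken as conversion to dopamine.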

[9] = molecular target: T1, Large neutral amino acids transporter small subunit 1; assay: Drug uptake in human MCF7 cells assessed as LAT1-mediated drug transportation rate at 25 to 50 uM after 10 mins by LC-MS analysis; assay type: ADME, cell-based; conditions: mcf7, 10 min

remaining at 6 h [1] | half-life [2] | half-life [3] | IC50 [4] | inhibition [4] | Vmax [5] | half-life [6] | Stability ([7]; tissue homogenate, 6 h) | Structure (SMILES) | remaining at 6 h [8] | remaining at 6 h [7] | Vmax [9]
99.8 to 103% | 30 to 90 min | 15.5 min | 100 µM | Dose-dependent effect | 2.6 nmol/mg/min | 60 min | Unstable | N[C@@H](Cc1ccc(O)c(O)c1)C(=O)O [LEVODOPA] | – | – | –
83.2 to 83.7% | – | – | 32.4 µM | Dose-dependent effect | – | – | – | Cl.NC(Cc1cccc(C(=O)NCCc2ccc(O)c(O)c2)c1)C(=O)O (stereo not given) | 57.4 to 62.7% | 47.7 to 51.9% | < 3 pmol/mg/min

Structure (SMILES) | remaining at 6 h [1] | half-life [2] | half-life [3] | IC50 [4] | inhibition [4] | Vmax [5] | half-life [6] | Stability ([7]; tissue homogenate, 6 h) | remaining at 6 h [8] | remaining at 6 h [7] | Vmax [9]
Cl.N[C@@H](Cc1ccc(OC(=O)NCCc2ccc(O)c(O)c2)cc1)C(=O)O | 78.1 to 93.1% | – | – | 27.7 µM | Dose-dependent effect | – | – | – | 40.5 to 60.5% | 63.2 to 66.5% | < 3 pmol/mg/min

— ChEMBL document CHEMBL4229488, “Secondary carbamate linker can facilitate the sustained release of dopamine from brain-targeted prodrug” (Bioorg Med Chem Lett, 2018)
